Experimental data reported in ChEMBL document CHEMBL4689842, “EUbOPEN Chemogenomics Library wave 1” (2021).

Tested on: U2OS
Assay: Multiplex assay against U2OS
Type: toxicity, cell-based
Conditions: human
In short: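 Live cells were stained at seeding with Hoechst33342, BioTracker Green Microtubule Cytoskeleton Dye, MitoTracker Red and Annexin V Alexa Fluor 680, then imaged on a CQ1 microscope at 37°C and 5% CO2 after compound addition. CellPathfinder machine-learning gating split cells into Hoechst high-intensity objects or normal cells. Normal cells were split into healthy, pyknosed or fragmented nuclei, and pyknosed cells into mitotic or apoptotic. Tubulin, mitochondrial-mass and membrane-permeability phenotypes are per cents of healthy-nucleus cells.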

[1] = 12 h, 1 µM, compound concentration 1 uM, replicate 1
[2] = 12 h, 1 µM, compound concentration 1 uM, replicate 2
[3] = 12 h, 10 µM, compound concentration 10 uM, replicate 1
[4] = 12 h, 10 µM, compound concentration 10 uM, replicate 2
[5] = 24 h, 1 µM, compound concentration 1 uM, replicate 1
[6] = 24 h, 1 µM, compound concentration 1 uM, replicate 2
[7] = 24 h, 10 µM, compound concentration 10 uM, replicate 1
[8] = 24 h, 10 µM, compound concentration 10 uM, replicate 2
[9] = 48 h, 1 µM, compound concentration 1 uM, replicate 1
[10] = 48 h, 1 µM, compound concentration 1 uM, replicate 2
[11] = 48 h, 10 µM, compound concentration 10 uM, replicate 1
[12] = 48 h, 10 µM, compound concentration 10 uM, replicate 2

SMILES: CC(=O)c1cc(-c2cc(C(=O)NC3CC3)ccc2C)c2ncccn12
- Population Apoptotic (%) [1]: 42%
- Population Fragmented Nuclei (%) [1]: 6%
- Population Healthy Nuclei (%) [1]: 84%
- Population Hoechst High Intensity Objects (%) [1]: 5%
- Population Membrane Permeable-Phenotype (%) [1]: 9%
- Population Mitochondria Different-Phenotype (%) [1]: 8%
- Population Mitotic Cells (%) [1]: 57%
- Population Normal (%) [1]: 94%
- Population Pyknosed Nuclei (%) [1]: 8%
- Population Tubulin-Different-Phenotype (%) [1]: 14%
- Total Cell Count [1]: 108
- Population Apoptotic (%) [2]: 66%
- Population Fragmented Nuclei (%) [2]: 8%
- Population Healthy Nuclei (%) [2]: 85%
- Population Hoechst High Intensity Objects (%) [2]: 7%
- Population Membrane Permeable-Phenotype (%) [2]: 2%
- Population Mitochondria Different-Phenotype (%) [2]: 7%
- Population Mitotic Cells (%) [2]: 33%
- Population Normal (%) [2]: 92%
- Population Pyknosed Nuclei (%) [2]: 6%
- Population Tubulin-Different-Phenotype (%) [2]: 19%
- Total Cell Count [2]: 73
- Population Apoptotic (%) [3]: 43%
- Population Fragmented Nuclei (%) [3]: 7%
- Population Healthy Nuclei (%) [3]: 79%
- Population Hoechst High Intensity Objects (%) [3]: 6%
- Population Membrane Permeable-Phenotype (%) [3]: 6%
- Population Mitochondria Different-Phenotype (%) [3]: 9%
- Population Mitotic Cells (%) [3]: 56%
- Population Normal (%) [3]: 93%
- Population Pyknosed Nuclei (%) [3]: 12%
- Population Tubulin-Different-Phenotype (%) [3]: 16%
- Total Cell Count [3]: 169
- Population Apoptotic (%) [4]: 60%
- Population Fragmented Nuclei (%) [4]: 11%
- Population Healthy Nuclei (%) [4]: 84%
- Population Hoechst High Intensity Objects (%) [4]: 4%
- Population Membrane Permeable-Phenotype (%) [4]: 3%
- Population Mitochondria Different-Phenotype (%) [4]: 8%
- Population Mitotic Cells (%) [4]: 40%
- Population Normal (%) [4]: 95%
- Population Pyknosed Nuclei (%) [4]: 5%
- Population Tubulin-Different-Phenotype (%) [4]: 17%
- Total Cell Count [4]: 52
- Population Apoptotic (%) [5]: 43%
- Population Fragmented Nuclei (%) [5]: 4%
- Population Healthy Nuclei (%) [5]: 89%
- Population Hoechst High Intensity Objects (%) [5]: 4%
- Population Membrane Permeable-Phenotype (%) [5]: 6%
- Population Mitochondria Different-Phenotype (%) [5]: 5%
- Population Mitotic Cells (%) [5]: 56%
- Population Normal (%) [5]: 96%
- Population Pyknosed Nuclei (%) [5]: 6%
- Population Tubulin-Different-Phenotype (%) [5]: 17%
- Total Cell Count [5]: 111
- Population Apoptotic (%) [6]: 0%
- Population Fragmented Nuclei (%) [6]: 3%
- Population Healthy Nuclei (%) [6]: 91%
- Population Membrane Permeable-Phenotype (%) [6]: 3%
- Population Mitochondria Different-Phenotype (%) [6]: 9%
- Population Mitotic Cells (%) [6]: 100%
- Population Normal (%) [6]: 95%
- Population Pyknosed Nuclei (%) [6]: 5%
- Population Tubulin-Different-Phenotype (%) [6]: 12%
- Total Cell Count [6]: 70
- Population Apoptotic (%) [7]: 25%
- Population Fragmented Nuclei (%) [7]: 15%
- Population Healthy Nuclei (%) [7]: 66%
- Population Hoechst High Intensity Objects (%) [7]: 2%
- Population Membrane Permeable-Phenotype (%) [7]: 10%
- Population Mitochondria Different-Phenotype (%) [7]: 5%
- Population Mitotic Cells (%) [7]: 75%
- Population Normal (%) [7]: 97%
- Population Pyknosed Nuclei (%) [7]: 18%
- Population Tubulin-Different-Phenotype (%) [7]: 17%
- Total Cell Count [7]: 250
- Population Apoptotic (%) [8]: 48%
- Population Fragmented Nuclei (%) [8]: 11%
- Population Healthy Nuclei (%) [8]: 63%
- Population Membrane Permeable-Phenotype (%) [8]: 8%
- Population Mitochondria Different-Phenotype (%) [8]: 12%
- Population Mitotic Cells (%) [8]: 51%
- Population Pyknosed Nuclei (%) [8]: 24%
- Population Tubulin-Different-Phenotype (%) [8]: 18%
- Total Cell Count [8]: 62
- Population Apoptotic (%) [9]: 47%
- Population Fragmented Nuclei (%) [9]: 3%
- Population Healthy Nuclei (%) [9]: 91%
- Population Hoechst High Intensity Objects (%) [9]: 2%
- Population Membrane Permeable-Phenotype (%) [9]: 3%
- Population Mitochondria Different-Phenotype (%) [9]: 9%
- Population Mitotic Cells (%) [9]: 52%
- Population Normal (%) [9]: 97%
- Population Pyknosed Nuclei (%) [9]: 5%
- Population Tubulin-Different-Phenotype (%) [9]: 21%
- Total Cell Count [9]: 106
- Population Apoptotic (%) [10]: 16%
- Population Fragmented Nuclei (%) [10]: 2%
- Population Hoechst High Intensity Objects (%) [10]: 3%
- Population Membrane Permeable-Phenotype (%) [10]: 2%
- Population Mitochondria Different-Phenotype (%) [10]: 20%
- Population Mitotic Cells (%) [10]: 83%
- Population Normal (%) [10]: 96%
- Population Pyknosed Nuclei (%) [10]: 6%
- Population Tubulin-Different-Phenotype (%) [10]: 23%
- Total Cell Count [10]: 67
- Population Apoptotic (%) [11]: 70%
- Population Fragmented Nuclei (%) [11]: 16%
- Population Healthy Nuclei (%) [11]: 60%
- Population Hoechst High Intensity Objects (%) [11]: 7%
- Population Membrane Permeable-Phenotype (%) [11]: 10%
- Population Mitochondria Different-Phenotype (%) [11]: 6%
- Population Mitotic Cells (%) [11]: 30%
- Population Normal (%) [11]: 92%
- Population Pyknosed Nuclei (%) [11]: 22%
- Population Tubulin-Different-Phenotype (%) [11]: 16%
- Total Cell Count [11]: 381
- Population Apoptotic (%) [12]: 87%
- Population Fragmented Nuclei (%) [12]: 14%
- Population Healthy Nuclei (%) [12]: 73%
- Population Hoechst High Intensity Objects (%) [12]: 4%
- Population Membrane Permeable-Phenotype (%) [12]: 31%
- Population Mitochondria Different-Phenotype (%) [12]: 29%
- Population Mitotic Cells (%) [12]: 12%
- Population Normal (%) [12]: 95%
- Population Pyknosed Nuclei (%) [12]: 11%
- Population Tubulin-Different-Phenotype (%) [12]: 35%
- Total Cell Count [12]: 93
